Results from ChEMBL document CHEMBL1154061, “Synthesis and in vitro antibacterial activity of 7-(4-alkoxyimino-3-amino-3-methylpiperidin-1-yl)fluoroquinolone derivatives” (Eur J Med Chem, 2009).
In brackets after ≈: the same amount, converted by molar mass.

Assays:
Streptococcus pneumoniae = test: Antibacterial activity against Streptococcus pneumoniae 97100 after 18 to 24 hrs by twofold serial dilution method; type: functional
Procedure, shortened: (§1)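 Agar media, standard twofold serial dilution (NCCLS M100-S11 basis). Plates incubated at 35 °C for 18–24 h. MIC taken as the lowest compound concentration giving complete inhibition of visible bacterial growth.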

Enterobacter cloacae = test: Antibacterial activity against Enterobacter cloacae 45301 after 18 to 24 hrs by twofold serial dilution method; type: functional; procedure, shortened: as §1
Streptococcus pyogenes = test: Antibacterial activity against Streptococcus pyogenes 9619 after 18 to 24 hrs by twofold serial dilution method; type: functional; procedure, shortened: as §1
[1] = tested on: Staphylococcus epidermidis; test: Antibacterial activity against methicillin-resistant Staphylococcus epidermidis 05-1 after 18 to 24 hrs by twofold serial dilution method; type: functional
Procedure, shortened: (§2)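 Agar twofold serial dilution MIC. Plates incubated at 35 °C for 18–24 h. MIC taken as the lowest compound concentration giving complete inhibition of visible bacterial growth.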

[2] = Cytotoxicity against african green monkey Vero cells assessed as cell viability after 72 hrs by MTT assay; type: cell-based; conditions: chlorocebus sabaeus
Enterococcus faecalis = test: Antibacterial activity against Enterococcus faecalis ATCC 29212 after 18 to 24 hrs by twofold serial dilution method; type: functional; procedure, shortened: as §1
Shigella sonnei = test: Antibacterial activity against Shigella sonnei 51592 after 18 to 24 hrs by twofold serial dilution method; type: functional; procedure, shortened: as §1
Klebsiella pneumoniae = test: Antibacterial activity against Klebsiella pneumoniae 7 after 18 to 24 hrs by twofold serial dilution method; type: functional; procedure, shortened: as §1
Escherichia coli = test: Antibacterial activity against Escherichia coli 26 after 18 to 24 hrs by twofold serial dilution method; type: functional; procedure, shortened: as §1
Pseudomonas aeruginosa = test: Antibacterial activity against Pseudomonas aeruginosa 17 after 18 to 24 hrs by twofold serial dilution method; type: functional; procedure, shortened: as §1
Staphylococcus aureus [3] = test: Antibacterial activity against Staphylococcus aureus ATCC 29213 after 18 to 24 hrs by twofold serial dilution method; type: functional; procedure, shortened: as §1
[4] = tested on: Staphylococcus epidermidis; test: Antibacterial activity against Staphylococcus epidermidis ATCC 12228 after 18 to 24 hrs by twofold serial dilution method; type: functional; procedure, shortened: as §1
Staphylococcus aureus [5] = test: Antibacterial activity against methicillin-resistant Staphylococcus aureus 05-3 after 18 to 24 hrs by twofold serial dilution method; type: functional; procedure, shortened: as §2

SMILES | MIC (Streptococcus pneumoniae) [µg/mL] | MIC (Enterobacter cloacae) [µg/mL] | MIC (Streptococcus pyogenes) [µg/mL] | MIC [1] [µg/mL] | CC50 at 72 h [2] [µM] | MIC (Enterococcus faecalis) [µg/mL] | MIC (Shigella sonnei) [µg/mL] | MIC (Klebsiella pneumoniae) [µg/mL] | MIC (Escherichia coli) [µg/mL] | MIC (Pseudomonas aeruginosa) [µg/mL] | MIC (Staphylococcus aureus [3]) [µg/mL] | MIC [4] [µg/mL] | MIC (Staphylococcus aureus [5]) [µg/mL]
CCO/N=C1/CCN(c2c(F)cc3c(=O)c(C(=O)O)cn(CCF)c3c2F)CC1(C)N (centres undefined) | 16 (≈ 36.3 µM) | 16 (≈ 36.3 µM) | 32 (≈ 72.7 µM) | > 128 | 243 | 16 (≈ 36.3 µM) | 16 (≈ 36.3 µM) | 4 (≈ 9.08 µM) | 8 (≈ 18.2 µM) | 128 (≈ 291 µM) | 2 (≈ 4.54 µM) | 2 (≈ 4.54 µM) | > 128
C[C@H]1COc2c(N3CCN(C)CC3)c(F)cc3c(=O)c(C(=O)O)cn1c23.C[C@H]1COc2c(N3CCN(C)CC3)c(F)cc3c(=O)c(C(=O)O)cn1c23.O [LEVOFLOXACIN] |  | 0.125 | 4 | 32 | > 1000 | 1 | 1 |  |  | 0.5 | 0.25 | 0.5 | 32
CO/N=C1/CCN(c2nc3c(cc2F)c(=O)c(C(=O)O)cn3-c2ccc(F)cc2F)CC1(C)N (centres undefined) | 8 (≈ 16.8 µM) | 16 (≈ 33.7 µM) | > 128 | > 128 | 259 | 8 (≈ 16.8 µM) | 8 (≈ 16.8 µM) | 8 (≈ 16.8 µM) | 8 (≈ 16.8 µM) | 32 (≈ 67.3 µM) | 1 (≈ 2.1 µM) | 2 (≈ 4.21 µM) | > 128
CO/N=C1\CN(c2nc3c(cc2F)c(=O)c(C(=O)O)cn3C2CC2)CC1CN (centres undefined) [GEMIFLOXACIN] | 2 (≈ 5.14 µM) | 0.06 (≈ 0.154 µM) | 2 (≈ 5.14 µM) | 2 (≈ 5.14 µM) |  | 0.06 (≈ 0.154 µM) | 0.06 (≈ 0.154 µM) | 0.5 (≈ 1.28 µM) | 0.06 (≈ 0.154 µM) | 0.125 (≈ 0.321 µM) | < 0.03 | < 0.03 | 4 (≈ 10.3 µM)
CCO/N=C1/CCN(c2nc3c(cc2F)c(=O)c(C(=O)O)cn3-c2ccc(F)cc2F)CC1(C)N (centres undefined) | 16 (≈ 32.7 µM) | 16 (≈ 32.7 µM) | 128 (≈ 262 µM) | > 128 | 31.4 | 4 (≈ 8.17 µM) | 16 (≈ 32.7 µM) | 8 (≈ 16.3 µM) | 8 (≈ 16.3 µM) | 64 (≈ 131 µM) | 1 (≈ 2.04 µM) | 1 (≈ 2.04 µM) | 128 (≈ 262 µM)
CO/N=C1/CCN(c2c(F)cc3c(=O)c(C(=O)O)cn(CCF)c3c2F)CC1(C)N (centres undefined) | 16 (≈ 37.5 µM) | 8 (≈ 18.8 µM) | 16 (≈ 37.5 µM) | > 128 | 626 | 8 (≈ 18.8 µM) | 8 (≈ 18.8 µM) | 4 (≈ 9.38 µM) | 4 (≈ 9.38 µM) | 32 (≈ 75 µM) | 1 (≈ 2.35 µM) | 1 (≈ 2.35 µM) | > 128
